# Reference: PMC9305466 (British Journal of Clinical Pharmacology, 2022)
# Key:
# [1] = cited from earlier work; for effect of moderate hepatic impairment on exposure (AUC and C max): compared with matched healthy controls
# [2] = test system: subjects with rheumatoid arthritis (RA); test: Exposure-safety analysis; format: in vivo, human; details: up to week 52; for exposures (AUC0‐24) by presence or absence of the five most frequent TEAEs: nausea, nasopharyngitis, upper respiratory tract infection, headache, hypertension
# Method in brief: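 Individual parent and metabolite exposures came from population PK models and were analysed separately for each analyte. Data were pooled from all five studies across all doses. Data collected after rerandomization and a switch of treatment group were excluded. Exposures were compared between subjects with and without each event (serious TEAEs, serious infections). Cmax was also evaluated.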
# JAK1 = details: GS‐829845 vs filgotinib; cited from earlier work
# [3] = phase 1 studies; cited from earlier work
# [4] = test system: subjects with moderately to severely active rheumatoid arthritis (RA); test: Exposure-efficacy analysis; format: in vivo, human; details: week 12; filgotinib 100 mg group
# Method in brief: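 Individual exposures came from population PK models (nonlinear mixed-effects), built separately for parent and active metabolite. Parent and metabolite exposures were combined as AUCeff, weighted by relative JAK1 inhibition potency. Data were pooled from 3 phase 3 and 2 phase 2 studies: dosed subjects with ≥1 PopPK parameter, plus placebo at week 12. Binary response was fit by nonlinear logistic (Emax on logit) regression, with Clopper-Pearson binomial CIs.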
# [5] = test system: JAK1‐related interleukin‐6 (IL‐6)‐induced phosphorylated signal transducer and activator of transcription 1 (pSTAT1); details: cited from earlier work
SMILES,exposure in elderly subjects (≥75 years) compared with younger subjects [1] [fold],"exposure in subjects with severe renal impairment (RI), fold higher [1] [fold]",effect of moderate hepatic impairment on exposure (AUC and C max) [1],exposures (AUC0‐24) by presence or absence of the five most frequent TEAEs [2],serious TEAEs and serious infections against exposures [2],"potency relative to the parent (JAK1 preferential inhibitor), fold less potent (JAK1)",half‐life [3],ACR20 response rate [4],maximum inhibition of pSTAT1 ([5]; plateaued at or above 200 mg total daily dose),intermediate inhibition of pSTAT1 ([5]; total daily dose of 100 mg)
Nc1nc2cccc(-c3ccc(CN4CCS(=O)(=O)CC4)cc3)n2n1 [GS‐829845],1.33,2.74,no clinically relevant effect,similar,no exposure‐driven patterns were present,approximately 10 fold,approximately 19 hours,,,
O=C(Nc1nc2cccc(-c3ccc(CN4CCS(=O)(=O)CC4)cc3)n2n1)C1CC1 [filgotinib],1.45,1.54,no clinically relevant effect,similar,no exposure‐driven patterns were present,,~7 h,approximately 70%,~ 78%,~ 47%
